A selection: hits, their analogues and other compounds. The true share with any hit is near 3%.
MPTP inh = permeability transition pore inhibition; isolated mouse mitochondria, Ca2+ swelling absorbance, 30 min; inhibition, % at 10 µM; actives 1.4% (n = 360,000); AID 602449;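 active = inhibition of 50% or more, scaled per plate between neutral and stimulator controls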;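 also: 0% = DMSO wells given calcium and 100% = 1 mM EGTA wells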
hiPSC survival = increases survival of single human iPS cells | hiPSC single-cell survival, ATPlite luminescence; 100% = ROCK inhibitor wells, 0% = DMSO | survival enhancement, % at 20 µM | actives 0.044% (n = 360,000) | AID 602274; in the data active = survival enhancement above about 18%;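 also: cells exposed to compounds for 16 hours before the ATP read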
Granule exo inh = lytic granule exocytosis inhibition. actives 0.66% (n = 360,000). TALL-104 LAMP-1 surface exposure, flow cytometry; cells stimulated with thapsigargin and PMA. inhibition, % at 10 µM;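 active = inhibition above about 55%, limit read from the data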
beta cell repl = inducers of beta-cell replication in MIN6 cells; actives 0.29% (n = 330,000); MIN6 cells proliferation, ATPlite luminescence, 48 h; cells starved in 0.2% serum; 100% = growth in 10% serum; proliferation, % at 10 µM;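 active = compounds whose signal lies at least 3.5 SD above the mean of all wells on their plate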;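 also: 0% = DMSO-treated cells in low-serum medium and 100% = 10% serum control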
UBC13 inh = human UBC13 polyubiquitination inhibition; P61088; UBC13 polyubiquitin chain formation, TR-FRET; inhibition, % at 20 µM; actives 0.47% (n = 330,000); AID 485273; in the data active = inhibition above about 45%, passing the limit was not always enough
Target sequence (P61088 whole entry, looked up): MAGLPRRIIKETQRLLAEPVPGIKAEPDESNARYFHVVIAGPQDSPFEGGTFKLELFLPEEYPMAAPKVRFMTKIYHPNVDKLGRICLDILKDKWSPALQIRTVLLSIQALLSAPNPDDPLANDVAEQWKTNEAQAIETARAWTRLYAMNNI
Apaf1 inhib = inhibitors of human Apaf-1 apoptosome; reconstituted apoptosome caspase-3 activity, DEVD-Rh110 fluorescence; inhibition, % at 20 µM; actives 0.71% (n = 330,000); O14727; active = inhibition of at least 40% at 20 µM;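 also: plate controls were DMSO wells for no effect and DEVD-CHO caspase inhibitor wells for full effect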
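System: Apoptosome proteins | Medium: Hepes pH 7.5 with detergent and BSA | Also added: Cytochrome c trigger plus (Z-DEVD)2-Rh110 caspase-3 substrate | Incubation: 30 min compound preincubation, 50 min activation, room temperature | Detection: Rhodamine 110 fluorescence at Ex 480/Em 540 nm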
Exocytosis CP01 = blocks lytic granule exocytosis; shares compounds with Granule exo inh; TALL-104 cells, LAMP-1 externalization, flow cytometry; stimulated with PMA plus thapsigargin; inhibition, % at 10 µM; actives 11% (n = 1,500); in the data active = inhibition above about 60%;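 also: 0% = stimulated vehicle wells and 100% = unstimulated wells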
An asterisk follows results filed as active; ? = inconclusive; . = no result given; ! = not active in a repeat.

SMILES | MPTP inh | hiPSC survival | Granule exo inh | beta cell repl | UBC13 inh | Apaf1 inhib | Exocytosis CP01
O=C(/C=C/c1ccc(O)c(O)c1)NC(=O)c1ccccc1O | -1 | -1 | 2 | -4 | -16 | -9 | .
Cn1cc(CNC(=O)c2cc(COc3ccc4c(c3)CCCC4)on2)cn1 | 1 | -1 | -14 | -1 | 9 | 24 | .
CC(C)Cn1c(N)c(C(=O)CSc2ncccn2)c(=O)n(C)c1=O | 0 | 0 | -5 | -2 | -3 | 6 | .
COCC1CCN(C(=O)c2ccc3oc(C(C)C)nc3c2)C1 (stereo not drawn) | -1 | -1 | 11 | . | . | . | .
CCCCCCSc1cccc(-c2nc3ccccn3c2NCc2ccccc2)c1 | 2 | -5 | 58*! | -6 | 24 | 29 | 95*
CCOc1ccccc1N(CC(=O)NC1CCCCC1)S(=O)(=O)c1ccc(C)cc1 | 0 | 0 | 93* | 0 | -2 | 27 | -12
Cc1cc(SCC(=O)NC2CCCCC2)nc2ccccc12 | 2 | 1 | 98* | 2 | ? | 1 | -14
O=C1C=C(c2cccc(Cl)c2O)C[C@@H](c2ccc(Cl)cc2)C1 | 20 | 1 | 4 | -6 | -16 | 16 | .
C[C@@H](c1ccccc1)N1C[C@@H](COCc2ccccc2)Oc2cc(N3CC[C@H](N(C)C)C3)ccc2S1(=O)=O | 1 | 0 | 70* | . | . | . | 17
Cc1cc(C)n2nc(SC(C)C(=O)N(C)C3CCCCC3)nc2n1 (stereo not drawn) | 0 | 0 | 0 | -2 | -5 | 1 | .
C[C@H](c1ccccc1)N1C[C@@H](COCc2ccccc2)Oc2cc(N3CC[C@@H](N(C)C)C3)ccc2S1(=O)=O | 3 | 0 | 63* | . | . | . | 13
N=c1c(S(=O)(=O)c2ccccc2)cc2c(=O)n3ccccc3nc2n1CCCN1CCOCC1 | 2 | 0 | 4 | -3 | -17 | 9 | .
COc1ccc(CN(C)CC2CCCN(CCc3ccc(F)cc3)C2)c(OC)c1OC (stereo not drawn) | 0 | 0 | 70* | -4 | 11 | 3 | -2
COC(=O)c1ccc(NC(=O)Nc2ccccc2C)cc1 | 0 | -3 | 9 | -3 | 3 | 13 | .
CCOC(=O)c1c(NC(=O)CSc2nnnn2-c2ccccc2OCC)sc2c1CC(C)(C)NC2(C)C | 1 | 0 | 65* | -7 | 13 | 37 | 63*
COc1cccc(CCNC(=O)CCc2nnc(Cc3cc(OC)ccc3OC)o2)c1 | 2 | 0 | 1 | -1 | -2 | 5 | .
CCNC(=O)N(C)[C@H]1C[C@H]2c3[nH]c4ccccc4c3CCN2C[C@H]1[C@H](C)O | 0 | 4 | -3 | . | . | . | .
Cc1cc(N2CCN(c3ncccn3)CC2)nc2c(C)cccc12 | -1 | -1 | 72* | -1 | 8 | 19 | -14
O=C(c1ccc(Br)cc1)C(CN1CCOCC1)c1ccccc1 (stereo not drawn) | -1 | -1 | 67* | -7 | -2 | 10 | -10
Cc1cccc(OCCOC(=O)c2c(-c3ccccc3)noc2C)c1 | -1 | -1 | 75* | -6 | -1 | 11 | -9
Cc1cc(C)c(CN2CCN(CCCn3cnc(C(=O)Nc4ccc(C)c(C)c4)n3)CC2)c(C)c1 | 2 | 1 | 57* | . | . | . | 15
COc1cccc(OCC(=O)NNC(=O)c2ccc3ccccc3c2)c1 | -1 | 0 | 0 | 3 | -2 | 9 | .
COc1ccccc1N(CC(=O)Nc1ccc2c(c1)OCCO2)S(=O)(=O)c1ccc(C)cc1 | 1 | 0 | 73* | -3 | 2 | 18 | -10
C[C@@H]1CN([C@H](C)CO)S(=O)(=O)c2ccc(C#Cc3cccc(F)c3)cc2O[C@@H]1CN(C)C(=O)CN1CCOCC1 | 0 | -2 | -3 | . | . | . | .
O=C(CCCc1nc(-c2ccc(Cl)cc2)no1)NC1CCCC1 | 18 | 0 | 57* | -7 | -5 | 18 | -13
SMILES | MPTP inh | hiPSC survival | Granule exo inh | beta cell repl | UBC13 inh | Apaf1 inhib | Exocytosis CP01
OC(c1ccccc1)(c1ccccc1)C1CCN(CCCOc2ccc3c(c2)CCCC3)CC1 | 8 | 0 | 62* | . | . | . | 5
COc1ccccc1N(CC(=O)NCCc1ccccc1)C(=O)CCC(=O)Nc1cc(C)ccn1 | 0 | 0 | 62* | 3 | 6 | 2 | -14
CCCS(=O)(=O)NC(=O)C1(C)CCCN(C(=O)CCc2cccs2)C1 (stereo not drawn) | 0 | 8 | 1 | . | . | . | .
CC(=O)N1c2ccccc2S(=O)(=O)c2c1ccc1ccccc21 | 0 | -2 | 79* | . | . | . | -13
CCCNC(=O)Cn1sc2nc(C)cc(C)c2c1=O | -1 | 0 | 58* | -6 | -18 | -3 | 103*
N#CC1C(=O)c2ccccc2C1c1ccccc1 (stereo not drawn) | 0 | -2 | 64* | . | . | . | -14
CC1=C(C(=O)N2CCCCCC2)CC(CC(=O)NCc2cccc3ccccc23)C(=O)N1CCC1=CCCCC1 (stereo not drawn) | -2 | 1 | 58* | . | . | . | -6
CCOC(=O)C1CCCC12Nc1cccc3cccc(c13)N2 (stereo not drawn) | 1 | 3 | 86* | . | . | . | -14
COc1ccc(C(=O)c2sc(Nc3ccccc3)c(C(=O)Nc3ccc(OC)c(OC)c3)c2N)cc1 | 0 | 2 | 3 | -3 | -19 | -2 | .
COc1ccc(NC(=O)C2CCN(C(=O)C3CC(=O)N(c4ccc(C)cc4)C3)CC2)c(OC)c1 (stereo not drawn) | 1 | 0 | 69* | -2 | 2 | 3 | -14
COc1ccc(N(C)S(=O)(=O)c2cccc(C(=O)Nc3ccc4c(c3)OCCO4)c2)cc1 | 0 | 0 | 90* | -1 | 1 | -11 | -3
COc1ccc(C(=O)NNC(=S)NC(=O)c2ccc(Cl)cc2)cc1 | . | . | . | -4 | -20 | -13 | .
Cc1cnc(NC(=O)CC2OC(=O)c3ccccc32)s1 (stereo not drawn) | -1 | 0 | 14 | -1 | 2 | 5 | .
Cc1cc(C)n(-c2nc(NCCN(C)C)c3c4c(sc3n2)CCCC4)n1 | -2 | 0 | 94* | -6 | 16 | 3 | 20
COc1ccc(-c2coc3c(C(=O)NCc4ccc(F)c(F)c4)cccc23)c(C)c1 | 24 | -3 | 3 | . | . | . | .
CSCCC(Nc1ncnc2ccc(Br)cc12)C(=O)O (stereo not drawn) | 2 | 1 | 1 | 0 | ? | 2 | .
CC(C(=O)c1ccccc1)[n+]1cccc(Br)c1 (stereo not drawn) | 1 | -1 | -7 | -1 | 8 | -6 | .

Source: PubChem
